Screening data deposited in PubChem BioAssay by several laboratories.
SENP6 block – blocks the human protease SENP6 | Recombinant SENP6 catalytic domain, aminoluciferin luminescence | AID 2599 | Q9GZR1 | hit rate 1.8% among 330,000 | inhibition, % at 10 µM;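 active means inhibition above about 50% at the single tested dose, limit read from the data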
Target sequence (Q9GZR1 628-1112 limits assumed): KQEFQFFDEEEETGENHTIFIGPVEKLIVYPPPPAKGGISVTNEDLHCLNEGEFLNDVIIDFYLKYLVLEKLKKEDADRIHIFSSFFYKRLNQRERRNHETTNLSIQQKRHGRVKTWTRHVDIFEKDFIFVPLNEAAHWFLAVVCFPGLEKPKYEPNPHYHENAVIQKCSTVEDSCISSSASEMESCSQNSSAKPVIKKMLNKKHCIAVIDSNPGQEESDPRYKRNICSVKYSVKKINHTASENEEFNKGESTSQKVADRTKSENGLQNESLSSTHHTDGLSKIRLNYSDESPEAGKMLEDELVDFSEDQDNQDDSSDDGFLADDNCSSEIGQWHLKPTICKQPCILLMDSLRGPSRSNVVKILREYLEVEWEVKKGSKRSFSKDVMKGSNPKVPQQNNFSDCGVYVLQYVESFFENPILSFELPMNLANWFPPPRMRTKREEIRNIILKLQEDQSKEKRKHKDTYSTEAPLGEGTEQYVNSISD
SENP8 block-1 – SENP8 protease inhibition | Q96LD8 | inhibition, % at 10 µM | AID 2540 | purified SENP8, Z-RLRGG-aminoluciferin cleavage, luminescence | hit rate 1.2% among 330,000; in the data active means inhibition above about 50%
SENP8 block-2 – SENP8 (human) protease inhibition | hit rate 0.64% among 360,000 | inhibition, % at 20 µM | AID 602440 | recombinant SENP8, Nedd8 substrate fluorescence; in the data active means inhibition mostly above about 40%, no sharp cut-off; inactive means mostly below about 27%
SENP1 inh – inhibitors of human SENP1 SUMO protease catalytic domain | recombinant SENP1 catalytic domain, CyPet-SUMO1-YPet FRET cleavage | inhibition, % at 10 µM | hit rate 0.21% among 360,000 | AID 624204;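 active means inhibition at least 30% at 10 µM, raw YFP signal under a set limit, fluorescence ratio 0.5 to 1.5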
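Test system: recombinant human SENP1 catalytic domain, His6-tagged / Medium: pH 8 Tris buffer with EDTA, NaCl, BME, BSA, NP40, catalase / Also added: SUMO1 FRET substrate flanked by Cypet and Ypet, 25 nM / Times: 50 min reaction at room temperature / Signal: FRET, CFP and YFP emission / Control set: no-enzyme low control and enzyme-plus-DMSO high control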
SENP7 block – blocks the human protease SENP7 | recombinant SENP7, Z-RLRGG-aminoluciferin luminescence, 40 min | AID 434973 | hit rate 1.5% among 330,000 | Q9BQF6 | inhibition, % at 5 µM;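 active means inhibition above about 50% at the single test dose, limit read from the data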
Platelet DG rel – platelet dense granule release activity; human platelet-rich plasma, SFLLRN dense granule ATP release, luminescence; inhibition, %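 (compounds screened at 7.5 µM in platelet-rich plasma)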; hit rate 0.22% among 300,000; AID 1663;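 active means mean replicate score, as percent of positive control, at or above 50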
SENP8 confirm – human SENP8 inhibition, confirmed; shares compounds with SENP7 block; Recombinant SENP8, Z-RLRGG-aminoluciferin luminescence, 60 min; inhibition, % at 12.5 µM; hit rate 40% among 6,200; AID 488912;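 active means mean inhibition across replicates above about 50%, limit read from the data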
SENP6 conf – confirmation of human SENP6 protease inhibitors | shares compounds with SENP7 block | recombinant SENP6, Z-RLRGG-aminoluciferin luminescence | inhibition, % at 12.5 µM | hit rate 58% among 6,200
SENP7 confirm – human SENP7 inhibition, confirmed; shares compounds with SENP7 block; recombinant SENP7, Z-RLRGG-aminoluciferin luminescence, 40 min; inhibition, % at 12.5 µM; hit rate 69% among 6,200; AID 488917
Casp3 select – caspase-3 inhibition (SENP selectivity assay). shares compounds with SENP7 block. purified caspase-3, Z-DEVD-aminoluciferin luminescence, 60 min. inhibition, % at 12.5 µM. hit rate 60% among 6,200;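 active means mean inhibition above about 50%, limit read from the data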
Target sequence (P42574 28-227 limits assumed): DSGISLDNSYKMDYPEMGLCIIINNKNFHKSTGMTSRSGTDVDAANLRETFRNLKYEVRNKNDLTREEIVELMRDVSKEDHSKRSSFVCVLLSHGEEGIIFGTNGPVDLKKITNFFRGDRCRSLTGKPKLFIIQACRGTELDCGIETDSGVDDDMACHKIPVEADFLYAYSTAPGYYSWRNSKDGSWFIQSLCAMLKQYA
SENP luc ctr – interferes with luciferase luminescence in SENP counter-screen; shares compounds with SENP7 block; Pre-incubated SENP8/Z-RLRGG-aminoluciferin, luciferase luminescence interference; inhibition, % at 12.5 µM; hit rate 39% among 6,200;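 active means mean inhibition above about 50% when retested at one dose, limit read from the data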
Numbers stand for hits; – = inactive; · = no result given. Rows were chosen to be rich in hits. Some 2.6% of all compounds tested hit in one or more screens of this group.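 How the source made its calls, unless noted: active means mean inhibition above about 50% in the one-dose retest (limit read from the data); inactive means the rest.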

SMILES | SENP6 block | SENP8 block-1 | SENP8 block-2 | SENP1 inh | SENP7 block | Platelet DG rel | SENP8 confirm | SENP6 conf | SENP7 confirm | Casp3 select | SENP luc ctr
CCOC(=O)C1(C)CCN1C(=O)/C=C/c1ccccc1 (stereo not given) | · | · | – | – | · | · | · | · | · | · | ·
Cc1ccc(CNC(=O)CN(C)S(=O)(=O)c2ccc(F)cc2)cc1 | – | – | – | – | – | – | · | · | · | · | ·
C1CC(=NN=C2CCSCC2)CCS1 | · | · | – | – | · | · | · | · | · | · | ·
COc1cc(NC(=O)c2cc3sccc3n2C)cc(OC)c1 | 64 | 50 | – | – | 66 | – | – | 60 | 84 | – | 65
O=C(Nc1sc2c(c1C(=O)O)CCC2)c1cccc(Cl)c1 | 97 | 95 | – | – | 68 | – | 96 | 99 | 102 | 95 | 98
Cn1c(-c2ccccc2)cc(=O)c2ccccc21 | – | – | – | – | – | – | · | · | · | · | ·
O=C(/C=C\Nc1ccc(Br)cc1)c1cccnc1 | 83 | 57 | – | – | 66 | – | 66 | 64 | 83 | 71 | –
COc1ccc(NC(=O)c2csc3c2CCCC3)cc1 | – | – | – | – | 50.2 | – | – | – | 75.0 | – | –
CN(C)S(=O)(=O)Oc1ccc(C(=O)Nc2ccc([N+](=O)[O-])cc2)cc1 | – | – | – | – | – | – | · | · | · | · | ·
CCCN1C(=O)/C(=C\C=C2/Sc3ccccc3N2CCO)SC1=S | – | – | – | – | – | – | · | · | · | · | ·
CC(C)c1cc(C(=O)N2CCCC(Nc3ccc(F)cc3)C2)n[nH]1 (stereo not given) | – | – | – | – | – | – | · | · | · | · | ·
COc1ccc(CC(=O)OC(C)C(=O)Nc2c(C)n(C)n(-c3ccccc3)c2=O)cc1OC (stereo not given) | – | – | – | – | – | · | · | · | · | · | ·
Cc1nc(N)nc(N(C)c2ccccc2)c1Br | · | · | – | – | · | · | · | · | · | · | ·
Cc1ccc(O)c(-c2cc3ccccc3[nH]2)c1 | 70.8 | – | – | – | 53.1 | – | 61.5 | 62.1 | 82.6 | – | 71.0
O=C(Nc1ccc2ccccc2c1)c1cccc(F)c1 | – | 60.3 | – | – | 73.4 | – | – | 58.8 | 87.1 | – | –
CC1(C)CCC(=O)N2CC[C@H]3C[C@H](OC(=O)Nc4ccccc4)C[C@@H]1[C@H]32 | 69 | 56 | – | – | 73 | – | – | 52 | 87 | 77 | 69
Cc1cccc(NC(=O)c2ccc(OC3CSC3)cc2)c1 | 94 | 91 | – | – | 97 | – | 66 | 89 | 99 | 93 | 61
CC(=O)Nc1cccc(-c2ccnc3c2CC(C)(C(=O)NCc2ccncc2)O3)c1 (stereo not given) | · | · | – | – | · | · | · | · | · | · | ·
c1ccc(CCc2ccccc2-c2nc(-c3ccccn3)no2)cc1 | – | – | – | – | – | – | · | · | · | · | ·
COC1=C(Nc2ccccc2)C(=O)c2ccccc2C1=O | – | – | – | – | – | – | · | · | · | · | ·
c1ccc(-c2nnc(-c3ccccn3)nn2)nc1 | – | 79.4 | – | – | – | – | – | 54.5 | 85.1 | 85.7 | 65.6
Cc1ccc(C(=O)Nc2ccc3c(c2)OCCO3)cc1 | 73 | 72 | – | – | 82 | – | – | 76 | 94 | 87 | 79
O=C(Nc1nc2ccccc2s1)c1ccc(N2CCCCC2)c([N+](=O)[O-])c1 | 52 | – | – | – | 54 | – | – | – | – | – | –
c1csc(-c2csc(-c3cccs3)n2)c1 | – | – | – | – | 55 | – | – | 60 | 82 | – | –
CN(C)c1cccc2c(S(=O)(=O)N3CCCC3)cccc12 | – | – | – | – | – | – | · | · | · | · | ·
SMILES | SENP6 block | SENP8 block-1 | SENP8 block-2 | SENP1 inh | SENP7 block | Platelet DG rel | SENP8 confirm | SENP6 conf | SENP7 confirm | Casp3 select | SENP luc ctr
Cc1[nH]n(-c2ccc([N+](=O)[O-])cc2)c(=O)c1C=NCCN1CCN(C(=O)c2ccc(Br)cc2)CC1 | 64 | – | – | – | 88 | – | – | – | – | 55 | 56
Clc1ccsc1-c1csc(-c2cccnc2)n1 | 69 | – | – | – | – | – | – | – | 82 | – | –
O=C(Nc1ccccc1F)c1ccc2snnc2c1 | 51.2 | – | – | – | – | – | – | – | 65.3 | 71.5 | –
CCCCNC(=O)C[C@@H]1C[C@@]2(C(=O)OC)CCCCC=C2N(Cc2ccccc2)C1=O | · | · | – | – | · | · | · | · | · | · | ·
Brc1ccc(/C=N/Nc2nc3ccccc3o2)cc1 | – | – | – | – | 55.4 | – | – | – | – | – | –
Cc1cccc(NC(=O)c2onc3c2CCCC3)n1 | 95.3 | 93.0 | – | – | 97.0 | – | 96.4 | 97.6 | 102.0 | 97.5 | 95.5
CC(C)Oc1ccc2ccccc2c1CNC[C@H]1O[C@@H](n2ccc(N)nc2=O)[C@H](O)[C@@H]1O | · | · | – | – | · | · | · | · | · | · | ·
CCc1ccc2oc(-c3cccc(N)c3)nc2c1 | 95.6 | 95.3 | – | – | 98.1 | – | – | 97.5 | 101.7 | 93.5 | 95.8
CN(C)c1ccc(-c2nnc(-c3cccs3)o2)cc1 | 72 | 60 | – | – | 79 | – | – | 51 | 76 | – | –
CC1CCN(c2ccc(C(=O)Nc3ccc4c(c3)OCO4)cc2[N+](=O)[O-])CC1 | – | – | – | – | – | – | · | · | · | · | ·
CC(=O)Oc1ccc(/C=C2/CCc3ccccc3C2=O)cc1 | 97 | 95 | – | – | 97 | – | 96 | 100 | 102 | 94 | 98
c1cc2nnnn2nc1N1CCCCC1 | – | – | – | – | 58 | – | – | – | – | – | –
Nc1[nH]n2c(=O)cc(-c3ccccc3)nc2c1N=Nc1ccccc1 | – | – | 56.8 | – | – | – | · | · | · | · | ·
CC(=O)Nc1ccc2nc(-c3ccccc3)cn2c1 | – | – | – | – | – | – | · | · | · | · | ·
COc1cccc(-c2cn3nc(C)c(C)nc3n2)c1 | 82.9 | 59.5 | – | – | – | 74.1 | 90.4 | 93.1 | 100.9 | 97.1 | 61.0
CCn1c(=O)c2sccc2n(Cc2ccc(C)cc2)c1=O | – | – | – | – | – | – | · | · | · | · | ·
O=C1CCCCC1Sc1nnc(-c2ccc3c(c2)OCO3)o1 (stereo not given) | 80.4 | 68.2 | – | – | 73.1 | – | 72.1 | 72.3 | 93.0 | 88.6 | 76.9
CN(C)C(=S)N=c1ssc(=S)n1Cc1cccnc1 | · | · | – | – | · | · | · | · | · | · | ·
Fc1ccc(-n2nnc(-c3ccccc3Cl)n2)cc1 | – | – | – | – | – | – | · | · | · | · | ·
O=C(N/N=C/c1ccc(OC(=O)c2ccccc2Cl)cc1)c1ccccn1 | – | – | – | – | 71 | – | – | – | – | – | –
Cc1ccc(/C=C2/CCc3c([nH]c4ccccc34)C2=O)cc1 | – | – | – | – | 68.0 | – | – | – | – | – | –
